In ChEMBL document CHEMBL1649465, “In vitro activity of ceftaroline alone and in combination against clinical isolates of resistant gram-negative pathogens, including beta-lactamase-producing Enterobacteriaceae and Pseudomonas aeruginosa” (2009):
Values after ≈ are worked out from the molar mass of the structure shown. Active and inactive are the calls of the source. The rule behind the calls is not given here.

Legend:
Pseudomonas aeruginosa [1] = experiment: Bactericidal activity against Pseudomonas aeruginosa isolate 956 at 1/4 times MIC after 24 hrs by time kill analysis; assay type: functional, organism-based
In short: (§1)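 Duplicate 24-h time-kill of the drug combination, each agent at one-fourth its MIC. […] Counts were taken by spiral plating after dilution in cold saline.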

Escherichia coli [2] = experiment: Antimicrobial activity against Escherichia coli isolate 5411 by broth microdilution method; assay type: functional
Klebsiella pneumoniae [3] = experiment: Antimicrobial activity against Klebsiella pneumoniae isolate 5427 by broth microdilution method; assay type: functional
Pseudomonas aeruginosa [4] = experiment: Antimicrobial activity against Pseudomonas aeruginosa isolate 956 by broth microdilution method; assay type: functional
Klebsiella pneumoniae [5] = experiment: Bactericidal activity against Klebsiella pneumoniae isolate 5427 at 1/4 times MIC after 24 hrs by time kill analysis; assay type: functional, organism-based
In short: (§2)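 Duplicate time-kill assays in 2-ml cultures of Mg/Ca-supplemented Mueller-Hinton broth. […] Samples taken at 0, 1, 2, 4, 8 and 24 h, serially diluted in cold 0.9% NaCl and spiral-plated for colony counts. Detection limit 2 log10 CFU/ml. Reported as decrease in log10 CFU/ml (mean ± SD).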

Klebsiella pneumoniae [6] = experiment: Antimicrobial activity against Klebsiella pneumoniae isolate 5436 by broth microdilution method; assay type: functional
Escherichia coli [7] = experiment: Antimicrobial activity against Escherichia coli isolate 5401 by broth microdilution method; assay type: functional
Pseudomonas aeruginosa [8] = experiment: Bactericidal activity against Pseudomonas aeruginosa isolate 796 at 1/4 times MIC after 24 hrs by time kill analysis; assay type: functional, organism-based; in short: as §1
Pseudomonas aeruginosa [9] = experiment: Bactericidal activity against Pseudomonas aeruginosa isolate 1019 at 1/4 times MIC after 24 hrs by time kill analysis; assay type: functional, organism-based; in short: as §1
Klebsiella pneumoniae [10] = experiment: Bactericidal activity against Klebsiella pneumoniae isolate 5436 at 1/4 times MIC after 24 hrs by time kill analysis; assay type: functional, organism-based; in short: as §1
Klebsiella pneumoniae [11] = experiment: Antimicrobial activity against ESBL-producing Klebsiella pneumoniae by broth microdilution method; assay type: functional
Escherichia coli [12] = experiment: Bactericidal activity against Escherichia coli isolate 5401 at 1/4 times MIC after 24 hrs by time kill analysis; assay type: functional, organism-based; in short: as §2
Pseudomonas aeruginosa [13] = experiment: Bactericidal activity against Pseudomonas aeruginosa isolate 1037 at 1/4 times MIC after 24 hrs by time kill analysis; assay type: functional, organism-based; in short: as §1
Escherichia coli [14] = experiment: Antimicrobial activity against ESBL-producing Escherichia coli by broth microdilution method; assay type: functional
Escherichia coli [15] = experiment: Bactericidal activity against Escherichia coli isolate 5411 at 1/4 times MIC after 24 hrs by time kill analysis; assay type: functional, organism-based; in short: as §2
Enterobacter cloacae [16] = experiment: Antimicrobial activity against […] Enterobacter cloacae by broth microdilution method; assay type: functional
Pseudomonas aeruginosa [17] = experiment: Antimicrobial activity against Pseudomonas aeruginosa by broth microdilution method; assay type: functional
Enterobacter cloacae [18] = experiment: Antimicrobial activity against Enterobacter cloacae isolate 5420 by broth microdilution method; assay type: functional
Pseudomonas aeruginosa [19] = experiment: Antimicrobial activity against Pseudomonas aeruginosa isolate 796 by broth microdilution method; assay type: functional
Pseudomonas aeruginosa [20] = experiment: Antimicrobial activity against Pseudomonas aeruginosa isolate 1019 by broth microdilution method; assay type: functional
Pseudomonas aeruginosa [21] = experiment: Antimicrobial activity against Pseudomonas aeruginosa isolate 1037 by broth microdilution method; assay type: functional
Enterobacter cloacae [22] = experiment: Antimicrobial activity against Enterobacter cloacae isolate 4073 by broth microdilution method; assay type: functional

Compound | inhibition (Pseudomonas aeruginosa [1]) | MBC (Escherichia coli [2]) | MIC (Escherichia coli [2]) | MBC (Klebsiella pneumoniae [3]) | MIC (Klebsiella pneumoniae [3]) | MIC (Pseudomonas aeruginosa [4]) | inhibition (Klebsiella pneumoniae [5]) | MIC (Klebsiella pneumoniae [6]) | MBC (Escherichia coli [7]) | MIC (Escherichia coli [7]) | inhibition (Pseudomonas aeruginosa [8]) | inhibition (Pseudomonas aeruginosa [9]) | inhibition (Klebsiella pneumoniae [10]) | MBC (Klebsiella pneumoniae [11]) | MIC (Klebsiella pneumoniae [11]) | inhibition (Escherichia coli [12]) | inhibition (Pseudomonas aeruginosa [13]) | MBC (Escherichia coli [14]) | MIC (Escherichia coli [14]) | inhibition (Escherichia coli [15]) | also measured
C[C@H]1[C@H](NC(=O)/C(=N\OC(C)(C)C(=O)O)c2csc(N)n2)C(=O)N1S(=O)(=O)O [AZTREONAM] | inactive | 32 mg/L (≈ 73.5 µM) | 8 mg/L (≈ 18.4 µM) | 1 mg/L (≈ 2.3 µM) | 0.5 mg/L (≈ 1.15 µM) | 8 mg/L (≈ 18.4 µM) | inactive | 64 mg/L (≈ 147 µM) | 0.25 mg/L (≈ 0.574 µM) | 0.25 mg/L (≈ 0.574 µM) | inactive | inactive | inactive | > 0.5 mg/L | > 0.25 mg/L | inactive | inactive | > 0.125 mg/L | > 0.125 mg/L | inactive | –
NCC[C@H](O)C(=O)N[C@@H]1C[C@H](N)[C@@H](O[C@H]2O[C@H](CN)[C@@H](O)[C@H](O)[C@H]2O)[C@H](O)[C@H]1O[C@H]1O[C@H](CO)[C@@H](O)[C@H](N)[C@H]1O [AMIKACIN] | inactive | 16 mg/L (≈ 27.3 µM) | 8 mg/L (≈ 13.7 µM) | 2 mg/L (≈ 3.42 µM) | 2 mg/L (≈ 3.42 µM) | 4 mg/L (≈ 6.83 µM) | inactive | 1 mg/L (≈ 1.71 µM) | 4 mg/L (≈ 6.83 µM) | 2 mg/L (≈ 3.42 µM) | inactive | inactive | inactive | 1 mg/L (≈ 1.71 µM) | 1 mg/L (≈ 1.71 µM) | inactive | inactive | 4 mg/L (≈ 6.83 µM) | 1 mg/L (≈ 1.71 µM) | inactive | MBC (Enterobacter cloacae [16]): 1 mg/L (≈ 1.71 µM); MIC (Enterobacter cloacae [16]): 0.5 mg/L (≈ 0.854 µM); MBC (Pseudomonas aeruginosa [17]): 2 mg/L (≈ 3.42 µM); MIC (Pseudomonas aeruginosa [17]): 2 mg/L (≈ 3.42 µM); MBC (Enterobacter cloacae [18]): 2 mg/L (≈ 3.42 µM); MIC (Enterobacter cloacae [18]): 1 mg/L (≈ 1.71 µM); MBC (Pseudomonas aeruginosa [4]): 64 mg/L (≈ 109 µM); MBC (Klebsiella pneumoniae [6]): 2 mg/L (≈ 3.42 µM); MBC (Pseudomonas aeruginosa [19]): 32 mg/L (≈ 54.6 µM); MIC (Pseudomonas aeruginosa [19]): 16 mg/L (≈ 27.3 µM); MBC (Pseudomonas aeruginosa [20]): 4 mg/L (≈ 6.83 µM); MIC (Pseudomonas aeruginosa [20]): 4 mg/L (≈ 6.83 µM); MBC (Pseudomonas aeruginosa [21]): 4 mg/L (≈ 6.83 µM); MIC (Pseudomonas aeruginosa [21]): 2 mg/L (≈ 3.42 µM); MBC (Enterobacter cloacae [22]): 8 mg/L (≈ 13.7 µM); MIC (Enterobacter cloacae [22]): 1 mg/L (≈ 1.71 µM)
CO/N=C(\C(=O)N[C@@H]1C(=O)N2C(C(=O)[O-])=C(C[N+]3(C)CCCC3)CS[C@H]12)c1csc(N)n1 | inactive | – | – | 1 mg/L (≈ 2.08 µM) | 0.5 mg/L (≈ 1.04 µM) | – | inactive | – | 4 mg/L (≈ 8.32 µM) | 4 mg/L (≈ 8.32 µM) | inactive | inactive | inactive | – | – | inactive | inactive | 0.25 mg/L (≈ 0.52 µM) | – | inactive | MIC (Pseudomonas aeruginosa [19]): 8 mg/L (≈ 16.6 µM)
